Results from different studies.
Lines come from different studies, so protocols differ.
PRMT3: Protein arginine N-methyltransferase 3 (PRMT3, Homo sapiens, UniProt O60678)
TDP1: Tyrosyl-DNA phosphodiesterase 1 (TDP1, Homo sapiens, UniProt Q9NUW8)
LDHA: L-lactate dehydrogenase A chain (LDHA, Homo sapiens, UniProt P00338)
SLC22A6: Solute carrier family 22 member 6 (SLC22A6, Homo sapiens, UniProt Q4U2R8)
MAOA: Amine oxidase [flavin-containing] A (MAOA, Homo sapiens, UniProt P21397)

Structure (SMILES)	target	read-out	mode	method	time	pH	IC50 [µM]
Nc1ncnc2c1ncn2[C@@H]1O[C@H](CSCCCNC(=O)NCc2ccccc2)[C@@H](O)[C@H]1O	PRMT3	enzyme activity	inhibitor	fluorescence	–	–	70
CC1(C)C(/C=C/C=C2/N(CCCc3ccccc3)c3ccc(Cl)cc3C2(C)C)=[N+](CCCc2ccccc2)c2ccc(Cl)cc21	Protein arginine N-methyltransferase 5 (PRMT5, Homo sapiens, UniProt O14744)	enzyme activity	inhibitor	radiometric	–	–	2.19
COc1cc2c(OC)nc3c4cc5c(cc4cc(OCCCN(C)C)c3c2cc1OC)OCO5	TDP1	enzyme activity	inhibitor	–	–	–	5.5
CC(C)(C)n1nc(-c2ccc3nc(OC4CC4)ccc3c2)c(C(N)=O)c1N	Receptor-interacting serine/threonine-protein kinase 2 (RIPK2, Homo sapiens, UniProt O43353)	cell-free assay	–	–	–	–	0.2
O=c1oc2c(cc1O)oc(=O)c1cc(O)c(O)c(O)c12	LDHA	enzyme activity	inhibitor	–	–	pH 7.4	104
COc1cc(/C=C2\SC(=O)NC2=O)cc(F)c1OCCNc1nc2c(cnn2C2CCCC2)c(=O)[nH]1	High affinity 3',5'-cyclic-AMP phosphodiesterase 7A (PDE7A, Homo sapiens, UniProt Q13946)	enzyme activity	inhibitor	–	–	–	0.279
O=C(/C=C/c1ccc(O)c(O)c1)O[C@@H]1C[C@](O)(C(=O)O)C[C@@H](O)[C@H]1O	LDHA	enzyme activity	inhibitor	–	–	pH 7.4	> 500
Cc1cccc(Nc2ccccc2C(=O)O)c1C	SLC22A6	transporter uptake	inhibitor	–	–	–	1.08
NC(=O)c1cnc2[nH]ccc2c1N[C@@H]1[C@@H]2CC3C[C@H]1C[C@@](O)(C3)C2	SLC22A6	transporter uptake	inhibitor	radiometric	2 min	–	> 100
COc1cc(/C=C/C(=O)N2CCC(Cc3ccccc3)CC2)ccc1OCc1ccccc1	MAOA	enzyme activity	inhibitor	fluorescence	–	–	80.7
CCN(CC)CCCOc1cc2cc3c(cc2c2nc(OC)c4cc(OC)c(OC)cc4c12)OCO3	TDP1	enzyme activity	inhibitor	fluorescence	–	–	5.4
Clc1ccc2c(c1)N(CCCN1CCN(CCCc3ccccc3)CC1)c1ccccc1S2	Glutathione reductase, mitochondrial (GSR, Homo sapiens, UniProt P00390)	enzyme activity	inhibitor	absorbance	–	–	> 100
C[C@@H]1C[C@H]2O[C@@H]2/C=C\C=C\C(=O)Cc2c(Cl)c(O)cc(O)c2C(=O)O1	Mitogen-activated protein kinase kinase kinase 7 (MAP3K7, Homo sapiens, UniProt O43318)	enzyme activity	inhibitor	ATP luminescence	–	–	> 10
O=C(c1ccc(O)cc1O)[C@H](O)[C@@H](O)c1ccc(O)cc1	MAOA	enzyme activity	inhibitor	–	–	–	0.62
C[C@@H](N)COc1ccc(-c2cnc3ccc(N[C@H](C)c4cccc(F)c4)nn23)cc1	High affinity nerve growth factor receptor (NTRK1, Homo sapiens, UniProt P04629)	enzyme activity	inhibitor	–	–	–	0.0044
O=c1oc(Cl)c(Cl)c2ccccc12	Rhomboid protease AarA (Providencia stuartii, UniProt P46116)	enzyme activity	inhibitor	fluorescence	–	–	10
CN1CCN(c2ccc(Nc3ncc4cc(C#N)c(=O)n(C5CCCC5)c4n3)cc2)CC1	Tyrosine-protein kinase Lyn (LYN, Homo sapiens, UniProt P07948)	enzyme activity	inhibitor	–	–	–	0.0358
Cc1ccc(C(=O)Nc2ccc(S(=O)(=O)O)c3cc(S(=O)(=O)O)cc(S(=O)(=O)O)c23)cc1NC(=O)c1cccc(NC(=O)Nc2cccc(C(=O)Nc3cc(C(=O)Nc4ccc(S(=O)(=O)O)c5cc(S(=O)(=O)O)cc(S(=O)(=O)O)c45)ccc3C)c2)c1	P2X purinoceptor 4 (P2RX4, Homo sapiens, UniProt Q99571)	calcium signal	antagonist	–	–	–	44.2
Nc1ncnc2c1ncn2[C@@H]1O[C@H](CSCCNC(=O)Nc2ccc(Cl)cc2)[C@@H](O)[C@H]1O	PRMT3	enzyme activity	inhibitor	fluorescence	–	–	22
